The values that follow come from ChEMBL document CHEMBL1154721, “Synthesis, antitumor activity and molecular docking study of novel sulfonamide-Schiff's bases, thiazolidinones, benzothiazinones and their C-nucleoside derivatives” (Eur J Med Chem, 2010).

≈ marks a conversion by molar mass, not a printed value.

Assay [1] in a line: Inhibition of PTK.
The test system of a further assay is HeLa. Kind of assay: Cytotoxicity against human HeLa cells after 48 hrs by SRB assay. In kind it is functional, cell-based. A digest of the protocol:
(§1)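 Cells were seeded and left 24 h to attach before dosing, then exposed to test compound at […], in triplicate wells per dose. Incubation was 48 h at 37 °C under 5% CO2. Cells were then fixed, washed and stained with sulforhodamine B, excess dye was removed with acetic acid, bound dye was recovered in Tris-EDTA buffer, and colour intensity was read on an ELISA reader.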
Background: The SRB assay estimates cell density from bound dye.

Another assay concerns MCF7. Description: Cytotoxicity against human MCF7 cells after 48 hrs by SRB assay. In kind it is functional, cell-based. The method, boiled down: as §1

One may read the Ki as a dissociation constant, usually derived from enzyme kinetics or from competition with a known ligand. A higher Ki goes with weaker binding. In turn, `COc1ccc(C2Sc3ccccc3C(=O)N2c2ccc(S(=O)(=O)Nc3ccccn3)cc2)c(O)c1` (stereo unspecified) displayed a Ki in assay [1] of 4.72 µM. In other words, the single-digit micromolar range.

In the case of `O=C1c2ccccc2SC(c2c[nH]c3ccccc23)N1c1ccc(S(=O)(=O)Nc2ccccn2)cc1` (stereo unspecified), the Ki in assay [1] is 0.553 µM.

In assay [1], `COc1ccc(C2SCC(=O)N2c2ccc(S(=O)(=O)Nc3ccccn3)cc2)cc1` (stereo unspecified) registered a Ki of 0.705 µM.

With `COc1ccc(C2Sc3ccccc3C(=O)N2c2ccc(S(=O)(=O)Nc3ccccn3)cc2)cc1OC` (stereo unspecified), the Ki in assay [1] came out at 2.51 µM.

In assay [1], `COc1cc(/C=N/c2ccc(S(=O)(=O)Nc3ccccn3)cc2)cc(OC)c1OC` gave a Ki of 0.526 µM.

Regarding `COc1ccc(/C=N/c2ccc(S(=O)(=O)Nc3ccccn3)cc2)c(O)c1`, in assay [1], affinity was put at a Ki of 0.258 µM. This Ki lies about 2-fold lower than the previous one.

With `COc1cc(C2SCC(=O)N2c2ccc(S(=O)(=O)Nc3ccccn3)cc2)cc(OC)c1OC` (stereo unspecified), affinity in assay [1] was put at a Ki of 5.32 µM.

The compound `COc1cc(C2Sc3ccccc3C(=O)N2c2ccc(S(=O)(=O)Nc3ccccn3)cc2)cc(OC)c1OC` (stereo unspecified) came in with an inhibition constant Ki in assay [1] of 48.7 µM.

As to `O=S(=O)(Nc1ccccn1)c1ccc(/N=C/[C@H](O)[C@H](O)[C@@H](O)[C@@H](O)CO)cc1`, affinity in assay [1] was put at a Ki of 0.331 µM.

`COc1ccc(C2SCC(=O)N2c2ccc(S(=O)(=O)Nc3ccccn3)cc2)c(O)c1` (stereo unspecified): the Ki in assay [1] was 15.4 µM.

For `O=C1CSC([C@H](O)[C@H](O)[C@@H](O)[C@@H](O)CO)N1c1ccc(S(=O)(=O)Nc2ccccn2)cc1` (stereo partly specified), affinity in assay [1] was put at a Ki of 2.35 µM.

`COc1ccc(/C=N/c2ccc(S(=O)(=O)Nc3ccccn3)cc2)cc1OC` had a Ki in assay [1] of 0.258 µM. Against the preceding compound, the Ki is about 9.1-fold lower.

For the compound `COc1ccc(C2SCC(=O)N2c2ccc(S(=O)(=O)Nc3ccccn3)cc2)cc1OC` (stereo unspecified), the Ki in assay [1] was 1.05 µM.

Broadly, the IC50 is the midpoint of a concentration-inhibition curve. Low values mean higher potency, high ones lower potency. As to `O=c1[nH]cc(F)c(=O)[nH]1` [FLUOROURACIL], the IC50 in the assay with HeLa was 1.01 mg/L (≈ 7.76 µM); in the assay on MCF7 it was 0.67 mg/L (≈ 5.15 µM).

`Nc1ccc(S(=O)(=O)Nc2ccccn2)cc1` [SULFAPYRIDINE] came in with a Ki in assay [1] of 3.59 µM.
